Blank lines part the entries; values can stand above or below the molecule they belong to. Activity calls are given as the source filed them. The calls are words filed in the database; no cut-off is given here.
Tests used:
[1] = molecular target: T1, Fatty-acid amide hydrolase 1 (Rattus norvegicus) (UniProt P97612); conditions: 5 to 10 nM
T1 sequence (whole entry): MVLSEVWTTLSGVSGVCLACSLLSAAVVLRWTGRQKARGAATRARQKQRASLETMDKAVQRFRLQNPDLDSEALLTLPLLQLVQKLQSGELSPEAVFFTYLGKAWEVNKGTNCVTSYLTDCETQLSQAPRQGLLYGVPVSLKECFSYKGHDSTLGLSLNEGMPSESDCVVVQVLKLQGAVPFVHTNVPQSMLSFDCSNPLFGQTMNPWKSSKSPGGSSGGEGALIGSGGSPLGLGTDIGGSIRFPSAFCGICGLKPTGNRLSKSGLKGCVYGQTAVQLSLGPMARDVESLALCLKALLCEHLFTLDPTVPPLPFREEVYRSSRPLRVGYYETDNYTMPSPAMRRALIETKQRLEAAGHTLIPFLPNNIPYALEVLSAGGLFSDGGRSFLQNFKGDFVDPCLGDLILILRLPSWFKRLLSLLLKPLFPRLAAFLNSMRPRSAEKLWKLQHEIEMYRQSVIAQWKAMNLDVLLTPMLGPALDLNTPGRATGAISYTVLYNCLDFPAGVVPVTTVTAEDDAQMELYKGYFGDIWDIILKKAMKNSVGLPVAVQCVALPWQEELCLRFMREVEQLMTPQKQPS

[2] = molecular target: T2, Fatty-acid amide hydrolase 1 (Rattus norvegicus, UniProt P97612); experiment: Inhibition of recombinant rat FAAH expressed in Escherichia coli assessed as breakdown of [14C]-oleamide by Dixon plot analysis
T2 sequence (P97612 whole entry): T1 sequence (whole entry)
Procedure, shortened: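 Purified rat FAAH expressed in E. coli, with no inhibitor preincubation. The enzyme was at 1 nM, or 800, 500 or 200 pM for tight binders. It was mixed with 20 μM 14C-oleamide in pH 9.0 Tris/EDTA/glycerol/Triton X-100/Hepes buffer at room temperature, with three inhibitor concentrations. Aliquots were quenched in 0.1 N HCl at three time points, extracted with EtOAc and separated by TLC. Ki came from a Dixon plot.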

[3] = Chemical stability in enzymatic assay buffer assessed as transient enzyme adduct formation; type: ADME
[4] = molecular target: T1, Fatty-acid amide hydrolase 1 (Rattus norvegicus); experiment: Competitive reversible inhibition of recombinant rat FAAH expressed in Escherichia coli using [14C]-oleamide as substrate at 3 to 5 nM preincubated for 3 hrs by Lineweaver-Burk plot analysis
[5] = Chemical stability in assay buffer assessed as compound hydrolysis after 6 hrs; type: physicochemical
[6] = molecular target: T2, Fatty-acid amide hydrolase 1; experiment: Time-dependent inhibition of recombinant rat FAAH expressed in Escherichia coli assessed as breakdown of [14C]-oleamide preincubated for 3 hrs by Dixon plot analysis
Procedure, shortened: (§1)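 The reaction used 20 μM 14C-oleamide in pH 9.0 Tris/EDTA/Triton X-100/Hepes buffer at 20–23 °C, at three inhibitor concentrations. HCl-quenched time points were analysed by EtOAc extraction and TLC for oleic acid formation. Ki came from a Dixon plot.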

[7] = molecular target: T1, Fatty-acid amide hydrolase 1 (Rattus norvegicus); experiment: Irreversible inhibition of recombinant rat FAAH expressed in Escherichia coli assessed as remaining activity at IC80 preincubated for 3 hrs followed by 370 fold dilution measured after 18 hrs
[8] = molecular target: T2, Fatty-acid amide hydrolase 1; experiment: Time-dependent inhibition of recombinant rat FAAH expressed in Escherichia coli assessed as breakdown of [14C]-oleamide preincubated for 1 hr by Dixon plot analysis
Procedure, shortened: as §1

[9] = test system: Mus musculus; experiment: In vivo inhibition of FAAH in C57Bl/6J mouse assessed as increase in AEA level in brain at 30 mg/kg, ip after 3 hrs relative to vehicle-treated control; type: functional; conditions: route intraperitoneal
Procedure, shortened: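 Male C57Bl/6J mice (<6 months, 20–28 g), n = 3, received 30 mg/kg i.p. in 18:1:1 saline/ethanol/emulphor at 10 μL/g. Brains were taken 3 h later and homogenized in CHCl3/MeOH/Tris with d4-PEA, d4-AEA and pentadecanoic acid standards. The organic extract was quantified by LC–ESI-MS/MS in positive mode and compared with vehicle-treated mice.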

[10] = organism: Mus musculus; experiment: Selectivity ratio of IC50 for mouse brain membrane MAGL to IC50 for mouse FAAH
[11] = organism: Mus musculus; experiment: Selectivity ratio of IC50 for mouse brain membrane KIAA1363 to IC50 for mouse FAAH
[12] = organism: Mus musculus; experiment: Selectivity ratio of IC50 for mouse brain membrane ABHD6 to IC50 for mouse FAAH
[13] = molecular target: T1, Fatty-acid amide hydrolase 1 (Rattus norvegicus); experiment: Noncompetitive inhibition of recombinant rat FAAH expressed in Escherichia coli assessed as breakdown of [14C]-oleamide at 1 to 5 nM preincubated for 3 hrs by Lineweaver-Burk plot analysis
[14] = molecular target: T2, Fatty-acid amide hydrolase 1; experiment: Time-dependent inhibition of recombinant rat FAAH expressed in Escherichia coli assessed as breakdown of [14C]-oleamide preincubated for 6 hrs by Dixon plot analysis
Procedure, shortened: as §1

[15] = test system: Mus musculus; experiment: In vivo inhibition of FAAH in C57Bl/6J mouse assessed as increase in AEA level in brain at 30 mg/kg, ip measured within 1.5 to 3 hrs; type: functional, organism-based; parameters: dose 30 mg/kg
[16] = test system: Mus musculus; experiment: In vivo inhibition of FAAH in C57Bl/6J mouse assessed as increase in AEA level in brain at 30 mg/kg, ip measured after > 6 hrs; type: functional, organism-based; parameters: dose 30 mg/kg
[17] = test system: Mus musculus; experiment: In vivo inhibition of FAAH in C57Bl/6J mouse assessed as increase in PEA level in brain at 30 mg/kg, ip measured after > 6 hrs; type: functional, organism-based; parameters: dose 30 mg/kg
[18] = test system: Mus musculus; experiment: In vivo inhibition of FAAH in C57Bl/6J mouse assessed as increase in OEA level in brain at 30 mg/kg, ip measured after > 6 hrs; type: functional, organism-based; parameters: dose 30 mg/kg
[19] = test system: Mus musculus; experiment: In vivo inhibition of FAAH in C57Bl/6J mouse assessed as increase in OEA level in brain at 30 mg/kg, ip measured within 1.5 to 3 hrs; type: functional, organism-based; parameters: dose 30 mg/kg
[20] = test system: Mus musculus; experiment: In vivo inhibition of FAAH in C57Bl/6J mouse assessed as increase in PEA level in brain at 30 mg/kg, ip measured within 1.5 to 3 hrs; type: functional, organism-based; parameters: dose 30 mg/kg
[21] = molecular target: T1, Fatty-acid amide hydrolase 1 (Rattus norvegicus); experiment: Noncompetitive inhibition of recombinant rat FAAH expressed in Escherichia coli assessed as breakdown of [14C]-oleamide at 0.5 to 5 nM preincubated for 3 hrs by Lineweaver-Burk plot analysis
[22] = molecular target: T1, Fatty-acid amide hydrolase 1 (Rattus norvegicus); experiment: Mixed-type inhibition of recombinant rat FAAH expressed in Escherichia coli assessed as breakdown of [14C]-oleamide preincubated for 3 hrs by Lineweaver-Burk plot analysis
[23] = test system: Mus musculus; experiment: In vivo inhibition of FAAH in C57Bl/6J mouse assessed as increase in AEA level in brain at 30 mg/kg, ip measured within 2 to 3 hrs; type: functional, organism-based; parameters: dose 30 mg/kg
[24] = test system: Mus musculus; experiment: In vivo inhibition of FAAH in C57Bl/6J mouse assessed as increase in PEA level in brain at 30 mg/kg, ip measured within 2 to 3 hrs; type: functional, organism-based; parameters: dose 30 mg/kg
[25] = molecular target: T1, Fatty-acid amide hydrolase 1 (Rattus norvegicus); conditions: 1 to 10 nM
[26] = test system: Mus musculus; experiment: In vivo inhibition of FAAH in C57Bl/6J mouse assessed as increase in OEA level in brain at 30 mg/kg, ip measured within 2 to 3 hrs; type: functional, organism-based; parameters: dose 30 mg/kg
[27] = molecular target: T1, Fatty-acid amide hydrolase 1 (Rattus norvegicus); experiment: Noncompetitive inhibition of recombinant rat FAAH expressed in Escherichia coli assessed as breakdown of [14C]-oleamide at 1 to 3 nM preincubated for 3 hrs by Lineweaver-Burk plot analysis
[28] = molecular target: T1, Fatty-acid amide hydrolase 1 (Rattus norvegicus); experiment: Noncompetitive inhibition of recombinant rat FAAH expressed in Escherichia coli assessed as breakdown of [14C]-oleamide at 3 to 5 nM preincubated for 3 hrs by Lineweaver-Burk plot analysis
[29] = molecular target: T1, Fatty-acid amide hydrolase 1 (Rattus norvegicus); experiment: Competitive reversible inhibition of recombinant rat FAAH expressed in Escherichia coli using [14C]-oleamide as substrate at 1 to 5 nM preincubated for 3 hrs by Lineweaver-Burk plot analysis

SMILES: CCOS(=O)(=O)/C=C/c1ccc(-c2cnc(C(=O)CCCCCCc3ccccc3)o2)nc1
remaining activity after dilution [7]: Active
Ki [8]: 0.3 nM
fold change (FC) [9]: 3.2
Ratio IC50 [10]: > 200
Ratio IC50 [11]: > 10000
Ratio IC50 [12]: > 10000
inhibition [13]: Active

SMILES: O=C(CCCCCCc1ccccc1)c1ncc(-c2ccc(CCl)cn2)o1
Ki [14]: 24.6 nM

SMILES: O=C(CCCCCCc1ccccc1)c1ncc(-c2ccc(CBr)cn2)o1
inhibition [15]: Active
remaining activity after dilution [7]: Active
fold change (FC) [9]: 3.2
inhibition [16]: Active
Ratio IC50 [10]: > 200
inhibition [17]: Active
inhibition [18]: Active
Ki [14]: 0.2 nM
inhibition [19]: Active
Ratio IC50 [11]: > 10000
inhibition [20]: Active
Ki [6]: 0.2 nM
inhibition [21]: Active
Ratio IC50 [12]: > 10000

SMILES: N#CCc1ccc(-c2cnc(C(=O)CCCCCCc3ccccc3)o2)nc1
inhibition [15]: Active
remaining activity after dilution [7]: Active
fold change (FC) [9]: 3.2
inhibition [16]: Active
Ratio IC50 [10]: > 200
inhibition [17]: Active
inhibition [18]: Active
Ki [14]: 0.5 nM
inhibition [19]: Active
Ratio IC50 [11]: > 10000
inhibition [20]: Active
Ratio IC50 [12]: > 10000
inhibition [13]: Active

SMILES: CSC(=O)CCCCc1cnc(C(=O)CCCCCCc2ccccc2)o1
inhibition [4]: Active
Stability [5]: Stable

SMILES: CS(=O)(=O)/C=C/c1ccc(-c2cnc(C(=O)CCCCCCc3ccccc3)o2)nc1
remaining activity after dilution [7]: Active
fold change (FC) [9]: 2.8
Ratio IC50 [10]: > 200
inhibition [28]: Active
Ratio IC50 [11]: > 10000
Ki [6]: 0.3 nM
Ratio IC50 [12]: > 10000

SMILES: COC(=O)c1ccc(-c2cnc(C(=O)CCCCCCc3ccccc3)o2)nc1
inhibition [29]: Active

Second part, led by results:

inhibition [1]: Active
SMILES: CSC(=O)Cc1ccc(-c2cnc(C(=O)CCCCCCc3ccccc3)o2)nc1

Ki [2]: 2 nM
Stability [3]: Stable
inhibition [4]: Active
Stability [5]: Stable
Ki [6]: 2 nM
SMILES: CSC(=O)c1ccc(-c2cnc(C(=O)CCCCCCc3ccccc3)o2)nc1

remaining activity after dilution [7]: Active
inhibition [22]: Dose-dependent effect
Ki [14]: 2.7 nM
SMILES: N#C/C=C/c1ccc(-c2cnc(C(=O)CCCCCCc3ccccc3)o2)nc1

inhibition [25]: Active
SMILES: O=C(CCCCCCc1ccccc1)c1ncc(-c2ccccn2)o1
inhibition [23]: Active
inhibition [24]: Active
inhibition [26]: Active

Ki [6]: 6.4 nM
SMILES: CSCCCCCc1cnc(C(=O)CCCCCCc2ccccc2)o1

Ki [14]: 4 nM
SMILES: N#CCCCCCc1cnc(C(=O)CCCCCCc2ccccc2)o1

Ki [2]: 6.1 nM
Ki [8]: 6.1 nM
Ki [14]: 6 nM
SMILES: O=C(CCCCCCc1ccccc1)c1ncc(CCCCCBr)o1

remaining activity after dilution [7]: Active
Ratio IC50 [10]: > 200
inhibition [27]: Active
Ratio IC50 [11]: > 10000
Ratio IC50 [12]: > 10000
SMILES: C[S+]([O-])/C=C/c1ccc(-c2cnc(C(=O)CCCCCCc3ccccc3)o2)nc1 (configuration not stated)
fold change (FC) [9]: 2.6

remaining activity after dilution [7]: Active
inhibition [22]: Dose-dependent effect
SMILES: CCOC(=O)/C=C/c1ccc(-c2cnc(C(=O)CCCCCCc3ccccc3)o2)nc1

remaining activity after dilution [7]: Active
Ratio IC50 [10]: > 200
inhibition [28]: Active
Ki [14]: 0.6 nM
Ratio IC50 [11]: > 10000
Ratio IC50 [12]: > 10000
SMILES: COC(=N)Cc1ccc(-c2cnc(C(=O)CCCCCCc3ccccc3)o2)nc1

Source: ChEMBL document CHEMBL3124899, “Design, synthesis, and characterization of α-ketoheterocycles that additionally target the cytosolic port Cys269 of fatty acid amide hydrolase” (J Med Chem, 2014)
